Measurements pooled from the literature.
Lines come from different studies, so protocols differ.
Cell line: DU-145
Read-out: cell growth or viability

Compound | technique | time | GI50 [nM]
COc1ccc(C(=O)/C=C/c2cccnc2)cc1S(N)(=O)=O | SRB | 48 h | 11200
COc1cc(-c2ccc(-c3ccc(C(=N)N)nc3)s2)cc(OC)c1OC | – | – | 3450
COc1ccc(C(=O)/C=C/c2ccc3ccccc3c2)cc1S(N)(=O)=O | SRB | 48 h | 3300
CCOc1c(OC)cc(CN2CCc3cc(OS(N)(=O)=O)c(OC)cc3C2)cc1OC | WST-1 | 96 h | 100
COc1cc2c(cc1O)CCN(Cc1ccc(OC)c(OC)c1OC)C2 | WST-1 | 96 h | > 100000
COc1ccc(C(=O)/C=C/c2cccc(Cl)c2Cl)cc1S(N)(=O)=O | SRB | 48 h | 2900
COc1cc2c(cc1O)CCN(Cc1cc(OC)c(OC)c(OC)c1)C2 | WST-1 | 96 h | 650
COc1ccc(-c2ccc(-c3ccc(C(=N)N)nc3)s2)cc1Cl | – | – | 1770
CCc1cc(CN2CCc3cc(OS(N)(=O)=O)c(OC)cc3C2)cc(CC)c1CC | WST-1 | 96 h | 1800
COc1ccc(C(=O)/C=C/c2cc3c(cc2Br)OCO3)cc1S(N)(=O)=O | SRB | 48 h | 3700
COc1cc2c(cc1O)CCN(S(=O)(=O)c1ccccc1OC)C2 | WST-1 | 96 h | > 100000
COc1ccc(C(=O)/C=C/c2ccccc2Br)cc1S(N)(=O)=O | SRB | 48 h | 3300
COc1cc2c(cc1OS(N)(=O)=O)CCN(Cc1ccc(OC)c(OC)c1OC)C2 | WST-1 | 96 h | 17000
CCOc1c(OC)cc(CN2CCc3cc(O)c(OC)cc3C2)cc1OC | WST-1 | 96 h | 300
Cc1cc(C)n(C(=S)[S][Au][PH](CCCCCC[PH]([Au][S]C(=S)n2nc(C)cc2C)(c2ccccc2)c2ccccc2)(c2ccccc2)c2ccccc2)n1 | – | – | 633
COc1cc2c(cc1O)CCN(Cc1cccc(NS(C)(=O)=O)c1)C2 | WST-1 | 96 h | > 100000
CC(=O)O[C@H]1C(=O)[C@@]2(C)[C@H]([C@H](OC(=O)c3ccccc3)[C@]3(O)C[C@H](OC(=O)[C@H](O)[C@@H](NC(=O)c4ccccc4)c4ccccc4)C(C)=C1C3(C)C)[C@]1(OC(C)=O)CO[C@@H]1C[C@@H]2O | WST-1 | 96 h | 4
COc1ccc(OC)c(CN2CCc3cc(OS(N)(=O)=O)c(OC)cc3C2)c1 | WST-1 | 96 h | 2610
CCOc1cc(CN2CCc3cc(OS(N)(=O)=O)c(OC)cc3C2)cc(OCC)c1OCC | WST-1 | 96 h | 8500
